Measured values: PMC3253265 (Immunity, 2011)

How the values were obtained:
[1] = system: 42F3 TCR; assay: SPR; type: binding, mouse; conditions: sc H2-L^d constructs
[2] = system: 42F3 T cells; assay: p3A1 antagonist assay; type: cell-based; conditions: 42F3 T cells stimulated with 100nM p4B3, range of p3A1 concentrations, same APC
In short: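 Antagonism assay: 42F3 hybridoma cells were stimulated with an agonist peptide at 100nM. The test peptide was added over a range of concentrations, and IL-2 production was read by ELISA. Anti-CD3 (2C11) and/or native peptide served as IL-2 sensitivity controls. No peptide and an irrelevant H2-Ld MCMV epitope controlled for peptide-independent IL-2.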

[3] = system: 42F3 T cells; type: cell-based; conditions: recombinant H2-L^d-Ig dimers, CD8+ 42F3 T cells, IL-2 release
In short: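 CD8+ 42F3 hybridoma transfectants were stimulated with recombinant H2-Ld-Ig dimers loaded with peptide instead of APC-presented peptide. IL-2 release was read by ELISA. Anti-CD3 (2C11) and/or native peptide controlled IL-2 sensitivity. No-peptide and irrelevant H2-Ld MCMV epitope controls covered peptide-independent IL-2.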

[4] = system: 42F3 TCR; assay: Fluorescent 42F3-tetramer staining of peptide-loaded APCs; type: cell-based
In short: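 Tetramers were made by complexing C-terminally biotinylated recombinant 42F3 TCR with PE-labelled streptavidin. They were used to stain peptide-loaded APCs, with fluorescence read by flow cytometry. Staining was compared against SPR-derived 3D affinities of the pMHC ligands.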

[5] = system: 42F3 T cells; assay: Fluorescent sc H2-L^d-tetramer staining of 42F3 T cells; type: cell-based
[6] = system: 42F3 TCR on CD8αβ− 42F3 T cells; type: binding
In short: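 42F3 hybridoma transfectants supplied the TCR. RBCs were biotinylated with biotin-X-NHS and then bound to streptavidin. Borosilicate beads were cleaned, silanized and reacted with streptavidin-maleimide. Both carried […] biotin-tagged single-chain H2-Ld-peptide complexes, the same ones used for SPR. Flow cytometry measured site densities of TCR on cells and pMHC on RBC or beads. Micropipette adhesion frequency and thermal fluctuation assays were run.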

[7] = system: 42F3 T cells; type: cell-based; conditions: CD8+ and CD8− 42F3 T cell lines, peptide-loaded APCs, up to 100μM peptide

SPLDSLWWI [p3A1]
SPR derived 3D affinity (KA), rank among the peptides [1]: highest affinity | effect on agonist (p4B3) induced activation [2]: not influenced | stimulation of 42F3 T cells by peptide-loaded H2-L^d-Ig dimers [3]: failed to stimulate | 42F3-tetramer staining of peptide-loaded APCs [4]: stain | H2-L^d-peptide-tetramer staining of 42F3 T cells [5]: did not stain | 2D-Ackon [6]: weak | 2D-koff, rank among the peptides ([6]; H2-L^d-peptide): slowest 2D-koff | IL-2 response [7]: failed to induce a strong IL-2 response
